A selection: hits, their analogues and other compounds. The true share with any hit is near 3.1%.
KCNK3 inh: human KCNK3 channel inhibitors, primary screen, CHO cells, FluxOR thallium flux, B-score. Potassium channel subfamily K member 3 (Homo sapiens), O14649. FluxOR fluorescence; hits give low values. B-score at 10 µM. actives 0.84% (n = 340,000). AID 602410, 2012;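 active means B-score under library mean minus 4 SD, starting fluorescence ratio at most library mean plus 5 SD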;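 further: more negative B-score means stronger inhibition of thallium flux through KCNK3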
hERG protect: hERG rescue from dofetilide block, primary screen, cell-based, CHO-hERG, FluxOR thallium flux, dofetilide IC70; AID 1511, 2009; Voltage-gated inwardly rectifying potassium channel KCNH2 (Homo sapiens), Q12809; activation (rescue from dofetilide block), less the hit threshold, % at 10 µM; actives 0.51% (n = 310,000); dofetilide IC70 present;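 active means activation above the mean of controls blocked by dofetilide plus 5 SD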;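 further: thallium influx through hERG after potassium depolarization seen as dye fluorescence rise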
KCNK9 block: KCNK9 potassium channel inhibitors, primary screen, HEK293 cells, thallium flux | Potassium channel subfamily K member 9 (Homo sapiens), Q9NPC2 | FluxOR thallium flux fluorescence; hits give low values | B-score at 10 µM | actives 1.2% (n = 310,000) | AID 488922, 2010;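 active means ratio B-score over 3 SD below the library mean, with starting fluorescence within 5 SD of its mean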;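 further: negative B-score means less thallium flux so channel inhibition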
KCNQ1 act: potentiators or activators of KCNQ1 channel, primary screen, cell-based, thallium flux, high-throughput; Potassium voltage-gated channel subfamily KQT member 1 (Homo sapiens), P51787; B-score at 10 µM; CHO-K1 KCNQ1, thallium flux FluxOR fluorescence; hits give high values; actives 0.35% (n = 310,000);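 active means fluorescence ratio B-score, a plate-corrected score, at least three library SD, with initial intensity B-score within 5 SD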
Target sequence (P51787 whole entry, looked up): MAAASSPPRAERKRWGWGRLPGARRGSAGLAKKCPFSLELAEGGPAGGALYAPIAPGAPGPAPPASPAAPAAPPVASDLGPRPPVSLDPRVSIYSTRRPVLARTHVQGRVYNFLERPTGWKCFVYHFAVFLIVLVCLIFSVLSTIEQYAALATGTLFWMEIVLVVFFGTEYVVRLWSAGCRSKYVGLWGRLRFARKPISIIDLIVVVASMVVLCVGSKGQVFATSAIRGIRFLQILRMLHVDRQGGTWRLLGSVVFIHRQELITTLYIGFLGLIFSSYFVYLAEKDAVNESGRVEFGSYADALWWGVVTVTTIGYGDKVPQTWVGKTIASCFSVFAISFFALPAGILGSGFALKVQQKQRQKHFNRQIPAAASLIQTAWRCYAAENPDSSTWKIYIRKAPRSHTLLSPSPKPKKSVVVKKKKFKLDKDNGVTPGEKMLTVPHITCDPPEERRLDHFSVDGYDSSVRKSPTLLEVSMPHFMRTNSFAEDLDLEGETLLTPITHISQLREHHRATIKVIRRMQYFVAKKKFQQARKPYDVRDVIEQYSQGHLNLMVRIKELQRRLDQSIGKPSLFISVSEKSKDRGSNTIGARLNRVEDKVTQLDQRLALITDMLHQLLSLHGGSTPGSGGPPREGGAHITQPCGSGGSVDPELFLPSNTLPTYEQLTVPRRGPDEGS
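System: Stable KCNQ1 CHO-K1 line | Incubation: 90 min dye loading and 20 min compound exposure, both at room temperature | Measure: Ratio B score | Medium: Assay buffer for compound exposure, DMSO matched across wells | Compound dosing: Single-concentration screen | Probe or stimulus: K+/Tl+ depolarizing stimulus | Measured by: Kinetic FluxOR fluorescence, 10 s baseline plus 110 s post-stimulus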
KCNQ1 block: inhibitors of human KCNQ1 channel, primary screen, cell-based, thallium flux, high-throughput; B-score at 10 µM; AID 2642, 2010; CHO-K1 KCNQ1, FluxOR thallium flux fluorescence; hits give high values; Potassium voltage-gated channel subfamily KQT member 1 (Homo sapiens), P51787; actives 1.3% (n = 310,000);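 active means compounds whose thallium flux B-score, printed positive for inhibition, exceeds three library SD while starting fluorescence stays within three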;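 further: channel opened by potassium depolarization with thallium stimulus after 20 min compound exposure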
Active calls of the source: *; i = inactive; / = no result shown.

SMILES | KCNK3 inh | hERG protect | KCNK9 block | KCNQ1 act | KCNQ1 block
CSc1ccc(/C=N/NC(=O)c2cccs2)cc1 | i | 25* | i | 46* | i
NC(=O)C1(N2CCCCC2)CCN(C(=O)CSc2nc(C(F)(F)F)cc(=O)[nH]2)CC1 | i | -5 | i | i | i
COc1ccc(OC)c(S(=O)(=O)Nc2ccc3c(c2)N(C(C)=O)CCC3)c1 | i | -11 | i | 13* | i
CC(=O)NCCC(=O)N1CCCC(N(C)CCc2ccccc2)C1 (stereo unspecified) | i | 2 | i | i | i
CCc1cc(C(=O)OC)c(NC(=O)CN2CCN(C(=O)c3ccco3)CC2)s1 | i | -2 | i | i | i
O=C1C(=O)N(CCN2CCOCC2)C(c2cccnc2)/C1=C(/O)c1ccc(Cl)cc1 (stereo unspecified) | i | 5.5* | i | i | i
COc1cc(CNCCO)cc(Br)c1OCc1ccccc1Cl | i | -17 | i | i | i
COc1ccc(C)cc1N=Nc1ccc(O)c2ncccc12 | i | -7 | i | i | i
Cc1ccc(CNc2nc(C)cs2)cc1 | i | -6 | i | i | i
COc1ccc(-c2nn(-c3ccccc3)cc2C(=O)NC(=S)Nc2cc(Cl)ccc2Cl)cc1 | i | -11 | i | i | i
CC(OC(=O)c1ccc(F)cc1)C(=O)Nc1nc(-c2cccc([N+](=O)[O-])c2)cs1 (stereo unspecified) | i | -5 | -7.4* | i | i
CSc1nc(N(C)CCO)c2sc3nc(-c4ccco4)c4c(c3c2n1)CCC4 | i | -5 | i | i | i
O=C(COC(=O)c1cc(-c2cccs2)nn1-c1ccccc1)Nc1cccc([N+](=O)[O-])c1 | i | -8 | -6.8* | i | i
O=C(Nc1ccc(Cl)cc1)Nn1cnnc1 | i | 5.7* | i | i | i
O=NN(CCc1ccncc1)c1ccc(OCc2ccccc2)cc1 | -9.1* | -20 | i | i | 10*
O=S(=O)(c1cccc(-c2nnc(SCc3ccc(Cl)cc3)o2)c1)N1CCCCC1 | i | -6 | -7.2* | i | i
COc1ccc([C@@H]2C[C@H](c3ccccc3)Oc3cc(OC)c(OC)c(OC)c32)cc1 | i | -16 | -6.8* | i | i
COc1cccc(C(=O)OC(C)CN2CCCC2)c1 (stereo unspecified) | i | -2 | i | i | i
COC(=O)CNC(c1ccccc1Cl)c1cc(Br)ccc1NS(=O)(=O)c1ccc(C)cc1 (stereo unspecified) | i | -13 | -6.8* | i | i
O=C(NCc1ccc(F)cc1)C(=O)Nc1nc(C23CC4CC(CC(C4)C2)C3)cs1 | i | 4.9* | i | i | i
COc1cccc(NC(=O)CN2CCN(C(=O)c3ccco3)CC2)c1 | i | 1 | i | i | i
CSc1ncc(C(=O)Nc2ccccc2Cl)c(C)n1 | i | -4 | i | 13* | i
CCCCS(=O)(=O)N1CCCC(C(=O)NCC2CCCO2)C1 (stereo unspecified) | i | -5 | i | i | i
CS(=O)(=O)c1ccc(C(=O)NNC(=O)c2ccccc2-n2cccc2)cc1 | i | / | / | / | /
NC(=O)C1CCN(C2CC(=O)NC2=O)CC1 (stereo unspecified) | i | -3 | i | i | i
SMILES | KCNK3 inh | hERG protect | KCNK9 block | KCNQ1 act | KCNQ1 block
Cc1cc(C)n(/N=C/c2cc(Cl)cc(Cl)c2O)c(=O)c1 | i | -1 | i | 15* | i
CCC(C)(C(=O)NC1CCCC1)N(C(=O)Cc1cccs1)c1c(C)n(C)n(-c2ccccc2)c1=O (stereo unspecified) | i | -38 | i | i | 10*
OC(CNCc1ccc(F)cc1)(c1ccc(F)cc1)c1ccc(F)cc1 | i | -9 | -6.6* | i | i
O=[N+]([O-])c1ccc(S(=O)(=O)Nc2nc(-c3ccccc3)cs2)cc1 | i | -10 | i | i | i
O=C1c2cccnc2C(=O)N1Cc1ccc(S(=O)(=O)N2CCN(c3ccc(Cl)cc3)CC2)cc1 | i | -2 | i | i | i
CCn1cc(/C=N/NC(=O)c2ccc3c(c2)OCO3)c(C)n1 | i | -5 | i | i | i
O=[N+]([O-])c1ccc(O)c(Nc2ncnc3ccccc23)c1 | i | -3 | i | i | i

Compound activity from PubChem.
